Results published in ChEMBL document CHEMBL3108761, “Phenanthroline-2,9-bistriazoles as selective G-quadruplex ligands” (Eur J Med Chem, 2014).
Active and inactive are the calls of the source. The calls are words filed in the database; no cut-off is given here.

Assays:
Homo sapiens [1] = species: Homo sapiens; assay: Binding affinity to hairpin 5'-FAM-TATAGCTATAT7ATAGCTATA-TAMRA-3' (unknown origin) assessed as melting temperature at 0.5 uM by FRET assay
Outline: (§1)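 K+ buffer: 10 mM KCl, 100 mM LiCl, 10 mM cacodylate, pH 7.3. FAM/TAMRA dual-labelled probes were diluted to 400 nM, annealed at 85 °C for 10 min and cooled to room temperature, then mixed with ligand at the stated concentration. FAM was excited at 492 nm and read at 516 nm every 0.5 °C from 25 to 100 °C, with a 30 s hold before each reading. ΔTm was taken against a buffer-only control, in triplicate.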

Homo sapiens [2] = species: Homo sapiens; assay: Binding affinity to hairpin 5'-FAM-TATAGCTATAT7ATAGCTATA-TAMRA-3' (unknown origin) assessed as melting temperature at 1 uM by FRET assay; outline: as §1
Homo sapiens [3] = species: Homo sapiens; assay: Binding affinity to human telomeric 5'-FAMd(G3[T2AG3]3)-TAMRA-3' assessed as melting temperature at 2 uM by FRET assay; outline: as §1
Homo sapiens [4] = species: Homo sapiens; assay: Binding affinity to c-KIT G-quadruplex 5'-FAM-G3CG3CGCGAG3AG4-TAMRA-3' (unknown origin) assessed as melting temperature at 1 uM by FRET assay; outline: as §1
Homo sapiens [5] = species: Homo sapiens; assay: Binding affinity to human telomeric 5'-FAMd(G3[T2AG3]3)-TAMRA-3' assessed as melting temperature at 0.5 uM by FRET assay; outline: as §1
Homo sapiens [6] = species: Homo sapiens; assay: Binding affinity to human telomeric 5'-FAMd(G3[T2AG3]3)-TAMRA-3' assessed as melting temperature at 1 uM by FRET assay; outline: as §1
Homo sapiens [7] = species: Homo sapiens; assay: Binding affinity to c-KIT G-quadruplex 5'-FAM-G3CG3CGCGAG3AG4-TAMRA-3' (unknown origin) assessed as melting temperature at 0.5 uM by FRET assay; outline: as §1
Homo sapiens [8] = species: Homo sapiens; assay: Ratio of Kd for c-KIT G-quadruplex 5'-biotin-d[T9G3CG3CGCGAG3AG4]-3' (unknown origin) to Kd for human telomeric 5'-biotin-d[T7(T2AG3)4]-3'
[9] = Binding affinity to hairpin 5'-biotin-d[T10ATAGCTATAT7ATAGCTATA]-3' (unknown origin) assessed as dissociation constant by surface plasmon resonance assay; set-up: species or system Homo sapiens
Outline: (§2)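 Biotinylated DNA was annealed in 20 mM Tris-HCl, 200 mM KCl, pH 7.4, and captured on a streptavidin chip at ~400 RU. Running buffer: 20 mM KH2PO4, 150 mM KCl, 0.005% P20, 0.5 mM EDTA, pH 7.4. Ligand at 10–1000 nM was injected for 120 s in random order, with blank flow-cell subtraction. KD came from a steady-state affinity fit of Req against concentration; "not detected" means no significant binding at 1 µM.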

[10] = Binding affinity to human telomeric 5'-biotin-d[T7(T2AG3)4]-3' assessed as dissociation constant (KD) by surface plasmon resonance assay; outline: as §2
Homo sapiens [11] = species: Homo sapiens; assay: Binding affinity to c-KIT G-quadruplex 5'-FAM-G3CG3CGCGAG3AG4-TAMRA-3' (unknown origin) assessed as melting temperature at 2 uM by FRET assay; outline: as §1
[12] = Binding affinity to c-KIT G-quadruplex 5'-biotin-d[T9G3CG3CGCGAG3AG4]-3' (unknown origin) assessed as dissociation constant by surface plasmon resonance assay; set-up: species or system Homo sapiens; outline: as §2
Homo sapiens [13] = species: Homo sapiens; assay: Binding affinity to hairpin 5'-biotin-d[T10ATAGCTATAT7ATAGCTATA]-3' (unknown origin) assessed as melting temperature at 1 uM by surface plasmon resonance assay; outline: as §2
Homo sapiens [14] = species: Homo sapiens; assay: Binding affinity to human telomeric 5'-FAMd(G3[T2AG3]3)-TAMRA-3' in Na+ solution assessed as melting temperature at 1 uM by FRET assay
Outline: (§3)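 Telomeric FRET probe in Na+ buffer: 100 mM NaCl, 10 mM LiCl, 10 mM cacodylate, pH 7.3. Probe was diluted to 400 nM and annealed at 85 °C for 10 min, then cooled to room temperature; ligand was added at the stated concentration. Emission at 516 nm (excitation 492 nm) was read in 0.5 °C steps from 25 to 100 °C, with a 30 s hold per step. ΔTm versus buffer control, triplicate.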

Homo sapiens [15] = species: Homo sapiens; assay: Displacement of thiazole orange from human telomeric 5'-AG3(T2AG3)3-3' (unknown origin) assessed as reduction of fluorescence at 2.5 uM by G4-FID assay
Outline: (§4)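 Done at 20 °C in 10 mM sodium cacodylate pH 7.3 with 100 mM KCl; 22AG was also run with 100 mM NaCl. 0.25 µM prefolded DNA carried thiazole orange: 0.50 µM for 22AG and c-KIT, 0.75 µM for ds26. Ligand was titrated from 0.2 to 10 equivalents, with 3 min equilibration per step. Displacement = 100 − (FA/FA0 × 100), from emission area 510–750 nm (excitation 501 nm). DC50 was taken as 50% displacement; otherwise the displacement at 2.5 µM ligand is given.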

Homo sapiens [16] = species: Homo sapiens; assay: Displacement of thiazole orange from 5'-CA2TCG2ATCGA2T2CGATC2GAT2G-3' (unknown origin) assessed as reduction of fluorescence at 2.5 uM by G4-FID assay; outline: as §4
Homo sapiens [17] = species: Homo sapiens; assay: Binding affinity to human telomeric 5'-AG3(T2AG3)3-3' by circular dichroism spectroscopy
Outline: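 DNA at 2 µM final in 10 mM Tris-HCl, 100 mM KCl, pH 7.4 was annealed at 95 °C for 10 min and slowly cooled. Ligand was then added at several final concentrations. Spectra were recorded from 220 to 320 nm in a 5 mm cell at 25 °C, averaged over five scans and buffer-corrected, to assess whether the G-quadruplex fold was retained.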

Homo sapiens [18] = species: Homo sapiens; assay: Binding affinity to human telomeric 5'-FAMd(G3[T2AG3]3)-TAMRA-3' in Na+ solution assessed as melting temperature at 2 uM by FRET assay; outline: as §3
Homo sapiens [19] = species: Homo sapiens; assay: Binding affinity to human telomeric 5'-FAMd(G3[T2AG3]3)-TAMRA-3' in Na+ solution assessed as melting temperature at 0.5 uM by FRET assay; outline: as §3
Homo sapiens [20] = species: Homo sapiens; assay: Binding affinity to c-KIT G-quadruplex 5'-G3CG3CGCGAG3AG4-3' (unknown origin) by circular dichroism spectroscopy
Homo sapiens [21] = species: Homo sapiens; assay: Displacement of thiazole orange from human telomeric 5'-AG3(T2AG3)3-3' (unknown origin) in K+ solution assessed as reduction of fluorescence by G4-FID assay; outline: as §4
Homo sapiens [22] = species: Homo sapiens; assay: Displacement of thiazole orange from human telomeric 5'-AG3(T2AG3)3-3' (unknown origin) in Na+ solution assessed as reduction of fluorescence by G4-FID assay; outline: as §4
Homo sapiens [23] = species: Homo sapiens; assay: Displacement of thiazole orange from c-KIT G-quadruplex 5'-G3CG3CGCGAG3AG4-3' (unknown origin) assessed as reduction of fluorescence by G4-FID assay; outline: as §4

SMILES | ΔTm (Homo sapiens [1]) [°C] | ΔTm (Homo sapiens [2]) [°C] | ΔTm (Homo sapiens [3]) [°C] | ΔTm (Homo sapiens [4]) [°C] | ΔTm (Homo sapiens [5]) [°C] | ΔTm (Homo sapiens [6]) [°C] | ΔTm (Homo sapiens [7]) [°C] | Ratio (Homo sapiens [8]) | Kd [9] [nM] | Kd [10] [nM] | ΔTm (Homo sapiens [11]) [°C] | Kd [12] [nM] | inhibition (Homo sapiens [13]) | ΔTm (Homo sapiens [14]) [°C] | ΔTm (Homo sapiens [18]) [°C] | ΔTm (Homo sapiens [19]) [°C] | further results
C[n+]1ccc(-c2c3nc(c(-c4cc[n+](C)cc4)c4ccc([nH]4)c(-c4cc[n+](C)cc4)c4ccc([nH]4)c(-c4cc[n+](C)cc4)c4nc2C=C4)C=C3)cc1 | 9.3 | 14.8 | > 35 | > 25 | 19.7 | 23.1 | > 25 | – | – | – | – | – | – | – | – | – | –
CC(C)/N=C(/NCCn1cc(-c2ccc3ccc4ccc(-c5cn(CCN/C(=N\C(C)C)NC(C)C)nn5)nc4c3n2)nn1)NC(C)C | 0.7 | 1.1 | 13.6 | 10.4 | 4.2 | 9.7 | 7.4 | 13 | – | 567 | 12.5 | 40 | inactive | – | – | – | –
CC(C)/N=C(/NCCCCn1cc(-c2ccc3ccc4ccc(-c5cn(CCCCN/C(=N\C(C)C)NC(C)C)nn5)nc4c3n2)nn1)NC(C)C | 0.8 | 1.3 | 18.1 | 13.9 | 5.1 | 15.1 | 10.3 | 2 | – | 176 | 15.9 | 35 | inactive | – | – | – | –
CC(C)/N=C(/NCCCn1cc(-c2ccc3ccc4ccc(-c5cn(CCCN/C(=N\C(C)C)NC(C)C)nn5)nc4c3n2)nn1)NC(C)C | 0.7 | 1.3 | 14.5 | 12 | 3.2 | 9.5 | 8.3 | 13 | – | 440 | 14.6 | 33 | inactive | 4.3 | 8.8 | 2.8 | –
NCCCCn1cc(-c2ccc3ccc4ccc(-c5cn(CCCCN)nn5)nc4c3n2)nn1 | 1 | 1.3 | 15.8 | 13.6 | 10.1 | 12.9 | 11.1 | 2 | 1060 | 115 | 15.2 | 50 | – | – | – | – | –
NCCn1cc(-c2ccc3ccc4ccc(-c5cn(CCN)nn5)nc4c3n2)nn1 | 0.4 | 0.6 | 6.8 | 4.9 | 4.4 | 5.5 | 3.7 | 2 | 1180 | 139 | 6.2 | 47 | – | – | – | – | –

Further lines, with some results ahead:

ΔTm (Homo sapiens [1]) [°C] | ΔTm (Homo sapiens [2]) [°C] | ΔTm (Homo sapiens [3]) [°C] | ΔTm (Homo sapiens [4]) [°C] | ΔTm (Homo sapiens [5]) [°C] | ΔTm (Homo sapiens [6]) [°C] | ΔTm (Homo sapiens [7]) [°C] | Ratio (Homo sapiens [8]) | Kd [9] [nM] | Kd [10] [nM] | ΔTm (Homo sapiens [11]) [°C] | Kd [12] [nM] | inhibition (Homo sapiens [13]) | ΔTm (Homo sapiens [14]) [°C] | ΔTm (Homo sapiens [18]) [°C] | ΔTm (Homo sapiens [19]) [°C] | SMILES | further results
1.2 | 2.5 | 18.9 | 13.9 | 11 | 15 | 11 | 2 | 1120 | 75 | 16.4 | 50 | – | – | – | – | N=C(N)NCCn1cc(-c2ccc3ccc4ccc(-c5cn(CCNC(=N)N)nn5)nc4c3n2)nn1 | –
1.7 | 3.7 | 21.8 | 16.8 | 12.2 | 17.3 | 13.8 | 2 | 1020 | 61 | 18.5 | 29 | – | – | – | – | N=C(N)NCCCCn1cc(-c2ccc3ccc4ccc(-c5cn(CCCCNC(=N)N)nn5)nc4c3n2)nn1 | –
1.6 | 2.8 | 22 | 16.1 | 12.2 | 18 | 11.4 | 2 | 1060 | 57 | 18.4 | 28 | – | 11.4 | 16.4 | 6.6 | N=C(N)NCCCn1cc(-c2ccc3ccc4ccc(-c5cn(CCCNC(=N)N)nn5)nc4c3n2)nn1 | inhibition (Homo sapiens [15]): 47%; inhibition (Homo sapiens [16]): 21%; Activity (Homo sapiens [17]): Active; Activity (Homo sapiens [20]): Active; Q50 (Homo sapiens [21]): 0.94 µM; Q50 (Homo sapiens [22]): > 2.5 µM; Q50 (Homo sapiens [23]): 0.25 µM
1.1 | 1.2 | 16.1 | 11.8 | 10.3 | 13.3 | 9.8 | 2 | 914 | 75 | 13.9 | 45 | – | 8.4 | 11.9 | 5.1 | NCCCn1cc(-c2ccc3ccc4ccc(-c5cn(CCCN)nn5)nc4c3n2)nn1 | –
